# Activity calls are given as the source filed them.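 How the source made its calls, unless noted: active means GFP response above 150% of the DMSO level; inconclusive means fewer than 70 events counted for a yeast strain; inactive means the rest.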
# Tests used:
# [1] = hit retest on RPL19A-GFP reporter strain – cell-based, S. cerevisiae, flow cytometry, cherry picks, mother/daughter gates, confirmation (AID 2270;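 active means GFP response below 50% of the DMSO control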); conditions: 3 h, at 10 µM, stronger effect = lower value, 100 = same GFP as DMSO wells
# [2] = yeast TOR pathway reporter LAP4-GFP change – cell-based, cherry picks, flow cytometry, mother/daughter gates, confirmation (AID 2271;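 active means GFP response above 150% of the DMSO control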;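 further: ratio of sample to DMSO plate mean so 100% equals DMSO level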); conditions: S. cerevisiae LAP4-GFP strain, 3 h, at 10 µM, stronger effect = higher value, 100 means same as DMSO control
# Summary of the method: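 System: Alexa 633-stained baker's yeast GFP-fusion strain / Medium: synthetic complete (SC) yeast growth medium / Doses: compound at 10 µM, single point / Times: 3 h treatment at 30 °C with rotation / Detection: HT flow cytometry, GFP fluorescence channel / Benchmarks: DMSO-only negative wells, rapamycin 400 ng/mL positive wells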
# [3] = TOR pathway reporter MEP2-GFP, retest of hits – S. cerevisiae, flow cytometry GFP, cherry picks, confirmation (AID 2272;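 active means GFP response above 150% of the DMSO control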;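 further: ratio of well signal to plate DMSO mean so 100% equals DMSO level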); conditions: S. cerevisiae MEP2-GFP strain, 3 h, at 10 µM, stronger effect = higher value
# [4] = yeast AGP1-GFP fluorescence change, single-dose – cell-based, flow cytometry, S. cerevisiae, cherry picks, confirmation (AID 2273);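 further: median GFP channel fluorescence over the whole cell population gate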; conditions: S. cerevisiae AGP1-GFP strain, 3 h, at 10 µM
# [5] = TOR pathway CIT2 reporter hit retest – S. cerevisiae, GFP fusion, cherry picks, mother/daughter gates, confirmation (AID 2274); conditions: S. cerevisiae CIT2-GFP strain, flow cytometry, 3 h, at 10 µM, stronger effect = higher value
# [6] = measured here: daughter cell gate
# [7] = measured here: mother cell gate
# [8] = measured here: daughter cell gate response
# [9] = measured here: mother cell gate response
Structure (SMILES),GFP response vs DMSO [1],"GFP response vs DMSO [1, 6]","GFP response vs DMSO [1, 7]",GFP response relative to DMSO [2],"GFP response relative to DMSO [2, 8]","GFP response relative to DMSO [2, 9]",GFP response vs DMSO [3],"GFP response, % of DMSO [4]","GFP response, % of DMSO [5]","GFP response, % of DMSO [5, 6]","GFP response, % of DMSO [5, 7]"
Cc1noc2ncnc(Sc3c(Cl)cccc3Cl)c12,101% (inactive),102%,99.8%,94.1% (inactive),94.4%,94%,100% (inactive),88.6% (inactive),105% (inactive),105%,104%
Cc1ccsc1/C=N/Nc1ncc(Cl)cc1Cl,97% (inactive),94.2%,85.8%,177% (active),107%,189%,109% (inactive),83.7% (inactive),100% (inactive),101%,84.6%
O=[N+]([O-])c1ccc(Cl)cc1Sc1ccccn1,105% (inactive),108%,104%,94.1% (inactive),96%,91.3%,112% (inactive),102% (inactive),111% (inactive),110%,108%
Cc1ccc(/C=N\NC(=O)c2cc(OCC(F)(F)F)ccc2OCC(F)(F)F)cc1,100% (inactive),101%,100%,91.5% (inactive),91.2%,92.9%,94.1% (inactive),102% (inactive),105% (inactive),108%,106%
COc1ccc(NC(=O)C2CCN(S(=O)(=O)c3ccc(OC)c(OC)c3)CC2)c(OC)c1,90.6% (inactive),92%,89%,99.5% (inactive),99.1%,102%,107% (inactive),100% (inactive),103% (inactive),97.4%,105%
C#CCSc1nncn1C(=O)/C=C/c1ccccc1,99.4% (inactive),98.6%,95%,145% (inactive),142%,153%,103% (inactive),101% (inactive),103% (inactive),111%,93.7%
CCn1c(=O)c(C(=O)Nc2ccccc2C)c(O)c2ccccc21,97.8% (inactive),98.1%,97.9%,102% (inactive),102%,99.3%,105% (inactive),96% (inactive),96.9% (inactive),99.1%,96.1%
O=C(c1ccc([N+](=O)[O-])o1)N1CCN(c2nc3c(F)cc(F)cc3s2)CC1,80.1% (inactive),78%,67.5%,250% (active),169%,232%,197% (active),102% (inactive),142% (inactive),108%,121%
c1ccc(CSc2ccc(-c3ccccn3)nn2)cc1,101% (inactive),97.1%,91.9%,108% (inactive),104%,106%,114% (inactive),96.7% (inactive),97.3% (inactive),97.4%,93.2%
C=CCOc1ccc(/C=C2\N=C(C)OC2=O)cc1OC,105% (inactive),107%,103%,137% (inactive),136%,136%,119% (inactive),94.5% (inactive),103% (inactive),106%,99.7%
O=C1[C@@H]2C3C=CC(O3)[C@@H]2C(=O)N1c1ccccc1,101% (inactive),102%,100%,107% (inactive),107%,109%,101% (inactive),107% (inactive),100% (inactive),101%,100%
COC(=O)c1ccc(N2C(=O)CC(SCCN)C2=O)cc1 (configuration not stated),98.7% (inactive),100%,98.4%,98.9% (inactive),102%,100%,101% (inactive),103% (inactive),100% (inactive),103%,99.3%
COc1ccc(Br)cc1/C=C/C(=O)c1ccc(NC(C)=O)cc1,100% (inactive),98.4%,97.7%,89.4% (inactive),89.8%,92.3%,101% (inactive),98.6% (inactive),98.6% (inactive),101%,96%
COc1ccc(N=Cc2nc(-c3ccccc3)oc2OC(=O)c2ccccc2)cc1,101% (inactive),101%,101%,108% (inactive),104%,111%,94.4% (inactive),98.1% (inactive),93.4% (inactive),92.1%,91.8%
C=CCN1C(=O)C2(C(C#N)=C(N)Oc3n[nH]c(CCC)c32)c2ccccc21 (configuration not stated),100% (inactive),99.8%,102%,97.4% (inactive),100%,98.3%,100% (inactive),102% (inactive),100% (inactive),98.1%,102%
CC(=O)Nc1cccc(Oc2ccc(-c3noc(C)n3)cc2)c1,95.8% (inactive),93.4%,96.3%,101% (inactive),99.1%,102%,107% (inactive),93.6% (inactive),97.3% (inactive),95.6%,96.8%
CCOC(=O)c1sc(NC(=O)c2ccco2)nc1-c1ccccc1,97.8% (inactive),96.4%,96.7%,96.5% (inactive),94.4%,98.4%,103% (inactive),100% (inactive),98.6% (inactive),97.6%,99.3%

# Source: PubChem BioAssay
